Consider one molecule from ChEMBL document CHEMBL1157310, “Cytotoxic oxylipins from a marine sponge Topsentia sp” (2006).

≈ marks a conversion by molar mass, not a printed value.

Common to all, as to type: functional
Holding throughout (settings): read-out: ED50 (the source's name)

The subject of one assay is A549. The assay can be described thus: Cytotoxicity against human A549 cells.
The test system of a further assay is SK-OV-3. The assay can be described thus: Cytotoxicity against human SK-OV-3 cells.
In a further assay the test system is SK-MEL-2. Description: Cytotoxicity against human SK-MEL-2 cells. The gist of the method: (§1)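 Human tumour cell lines of stated origin: SK-MEL-2 from skin cancer, XF498 from CNS cancer, HCT 15 from colon cancer.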
For the next assay, the system named is XF498. Description: Cytotoxicity against human XF498 cells. The method in brief: as §1
In another assay the test system is HCT-15. The assay can be described thus: Cytotoxicity against human HCT15 cells. The gist of the method:
as §1

With `COc1cccc2c1C(=O)c1c(O)c3c(c(O)c1C2=O)C[C@@](O)(C(=O)CO)C[C@@H]3O[C@H]1C[C@H](N)[C@H](O)[C@H](C)O1` [DOXORUBICIN], the EC50 in the assay on A549 was 0.04 µg/mL (≈ 0.0736 µM); with SK-OV-3, 0.13 µg/mL (≈ 0.239 µM); in the assay on SK-MEL-2, 0.04 µg/mL (≈ 0.0736 µM); with XF498, 0.06 µg/mL (≈ 0.11 µM); in the assay with HCT-15 it was 0.06 µg/mL (≈ 0.11 µM).
